One data set has as its system Staphylococcus aureus. The experiment in a line: Antibacterial activity against Staphylococcus aureus measured every 120 mins for 36 hrs by LB broth two-fold serial dilution method. The class given is functional. Put shortly:
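Panel of 12 laboratory and clinical S. aureus strains with varied drug-susceptibility patterns. Compounds were two-fold serially diluted in LB broth from a maximum of 32 mg/L. Growth was followed by OD600 every 120 min for 36 h. Vancomycin was the positive control, and runs were in duplicate.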

Another data set has as its system K562. Put plainly: Anticancer activity against human K562 cells assessed as tumour cell growth at 10 uM after 48 hrs by SRB assay relative to control. The class given is functional. In outline: (§1)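 NCI 60-line primary screen at a single 10 μM dose in RPMI-1640 with 5% FBS and 2 mM L-glutamine. Cells were preincubated 24 h at 37 °C in 5% CO₂, with time-zero plates fixed with TCA. Compounds (DMSO, diluted in gentamicin medium) were incubated 48 h, then cells TCA-fixed and stained with 0.4% SRB (A515). Growth percent was derived from time-zero, control and treated absorbances.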

The next data set deals with NIH3T3. The experiment in a line: Cytotoxicity against mouse 3T3 cells assessed as cell viability measured after 48 hrs by MTT assay. The class given is cell-based. As to conditions: nih3t3, 48 h. In outline: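 3T3 fibroblasts in DMEM with 10% FBS and penicillin-streptomycin, seeded at 10^4 cells/well 24 h prior. Exposed 48 h to two-fold serial dilutions from a 100 mg/mL DMSO stock. MTT (5 mg/mL in PBS) added for 1.5 h, formazan dissolved in DMSO, read at 530 nm. Duplicate runs on different days. Value interpolated between DMSO (100%) and cycloheximide (0%) controls.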

The test system of data set [1] is Mycobacterium tuberculosis. Put plainly: Antitubercular activity against Mycobacterium tuberculosis H37Rv ATCC27294 measured after 2-3 weeks by agar dilution SPOTi assay. The class given is functional. As to conditions: H37Rv ATCC 27294. Put shortly: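 Agar dilution SPOTi on Middlebrook 7H10 with 0.5% glycerol and 10% OADC. Final compound levels 50, 20, 10, 5, 2 mg/L, added from DMSO dilutions. 2 µL of a 10^6 CFU/mL inoculum from a 4-week Löwenstein-Jensen culture spotted per well, incubated 2-3 weeks at 37°C. MIC is the lowest concentration with no visible growth. Repeated on a separate day; isoniazid was the reference.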

Data set [2] in a line: Selectivity index, ratio of LC50 for mouse 3T3 cells to MIC for Mycobacterium tuberculosis H37Rv ATCC27294. The class given is toxicity. As to conditions: read-out: Selectivity Index.
In data set [3] the test system is Mycolicibacterium smegmatis. Put plainly: Antibacterial activity against Mycobacterium smegmatis MC2 155 measured after 48 hrs by agar dilution SPOTi assay. The data set is classed as functional. As to conditions: MC2 155, 48 h. In outline:
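SPOTi agar dilution on Middlebrook 7H10 without OADC. Cells were passaged in Middlebrook 7H9 and then spotted. Compounds were tested at 100, 50, 20, 10 and 5 mg/L, with kanamycin as positive control. Plates were incubated 48 h at 37°C. MIC was taken as the lowest concentration with no visible growth.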

A further data set has as its system HCT-116. The experiment in a line: Anticancer activity against human HCT116 cells assessed as tumour cell growth at 10 uM after 48 hrs by SRB assay relative to control. The class given is functional. Put shortly:
as §1

The test system of a further data set is SR. The experiment in a line: Anticancer activity against human SR cells assessed as tumour cell growth at 10 uM after 48 hrs by SRB assay relative to control. The class given is functional. In outline:
as §1

The test system of another data set is HL-60. The experiment in a line: Anticancer activity against human HL60 cells assessed as tumour cell growth at 10 uM after 48 hrs by SRB assay relative to control. The class given is functional. In outline: as §1
In a further data set the test system is M14. The experiment in a line: Anticancer activity against human M14 cells assessed as tumour cell growth at 10 uM after 48 hrs by SRB assay relative to control. The class given is functional. In outline: as §1

Values after ≈ are worked out from the molar mass of the structure shown.

As to `COc1ccc(C(=O)/C=C/c2ccccc2)cc1S(N)(=O)=O`, the MIC against Staphylococcus aureus is more than 57 µM; in [1], 16 µM (≈ 5.08 µg/mL); in [3] it was more than 175 µM. Moreover, the Activity in the data set with K562 was 7.9%. Moreover, in the data set on NIH3T3, the LC50 worked out at 7.7 µM. Moreover, the selectivity ratio in data set [2] was determined as 0.48.

Regarding `C[C@@H]1C[C@@H]([C@H](O)CC2CC(=O)NC(=O)C2)C(=O)[C@@H](C)C1` [CYCLOHEXIMIDE], the median lethal concentration (LC50) in the data set on NIH3T3 is less than 2.2 µM.

As for `NNC(=O)c1ccncc1` [ISONIAZID], in data set [1], the minimal inhibitory concentration (MIC) came to 0.36 µM (≈ 0.0494 µg/mL).

On to `COc1ccc(C(=O)/C=C/c2ccc(C)cc2)cc1S(N)(=O)=O`, for which the MIC with Staphylococcus aureus was more than 57 µM; in data set [1] it was 30 µM (≈ 9.94 µg/mL); in [3], more than 175 µM. Further, the Activity in the data set with K562 turned out to be 3.04%. For the same molecule, the LC50 in the data set with NIH3T3 amounted to 4.3 µM. Also, the selectivity ratio in data set [2] came to 0.14.

As for `COc1ccc(C(=O)/C=C/c2ccccc2)cc1S(=O)(=O)Nc1c(N)nc(SC)[nH]c1=O`, the MIC against Staphylococcus aureus is more than 57 µM; in data set [1], 42 µM (≈ 19.8 µg/mL); in data set [3], more than 175 µM. In addition, the Activity with K562 worked out at 35.63%; with HCT-116 it was 35.18%. In the data set on NIH3T3, the median lethal concentration (LC50) was determined as 17 µM. In addition, the selectivity ratio in [2] amounted to 0.4.

For `COc1ccc(/C=C/C(=O)c2ccc(OC)c(S(N)(=O)=O)c2)cc1`, the MIC in the data set on Staphylococcus aureus was more than 57 µM; in data set [1] it was more than 144 µM; in data set [3], more than 175 µM. In addition, the Activity in the data set on K562 was determined as 38.78%; in the data set on SR it was 28.1%. Besides, in the data set with NIH3T3, the LC50 stood at 96 µM.

Take `COc1ccc(C(=O)/C=C/c2ccc3c(c2)OCO3)cc1S(=O)(=O)Nc1c(N)nc(SC)[nH]c1=O`: the minimum inhibitory concentration (MIC) in the data set on Staphylococcus aureus was more than 57 µM; in data set [1], more than 97 µM; in data set [3], more than 175 µM. The Activity with K562 amounted to 53.79%; with HCT-116, 18.36%. In the data set with NIH3T3, the median lethal concentration (LC50) came to 7.1 µM.

Regarding `COc1ccc(C(=O)/C=C/c2cc(OC)c(OC)c(OC)c2)cc1S(N)(=O)=O`, the values for the MIC (in the data set with Staphylococcus aureus; in data set [1]; in data set [3]) were more than 57 µM, more than 123 µM and more than 175 µM, respectively. Also, in the data set on NIH3T3, the LC50 was 2.4 µM.

On to `COc1ccc(/C=C/C(=O)c2ccc(OC)c(S(=O)(=O)Nc3c(N)nc(SC)[nH]c3=O)c2)cc1`, for which the minimum inhibitory concentration (MIC) is more than 57 µM in the data set on Staphylococcus aureus, more than 100 µM in data set [1] and more than 175 µM in data set [3]. The Activity is recorded as 54.26% in the data set with K562 and 24.01% with HCT-116. In the data set on NIH3T3, the 50% lethal concentration (LC50) amounted to 6.5 µM.

For the molecule `COc1ccc(C(C)=O)cc1S(N)(=O)=O`, the values for the MIC (against Staphylococcus aureus; in data set [1]; in data set [3]) were more than 57 µM, more than 218 µM and more than 175 µM, respectively. Moreover, the Activity in the data set on HL-60 amounted to 74.74%. Further, the 50% lethal concentration (LC50) in the data set with NIH3T3 is more than 2700 µM.

Turning to `COc1ccc(C(=O)/C=C/c2cc(OC)c(OC)c(OC)c2)cc1S(=O)(=O)Nc1c(N)nc(SC)[nH]c1=O`, the results for the MIC (against Staphylococcus aureus; in [1]; in [3]) were more than 57 µM, more than 89 µM and more than 175 µM, respectively. For the same molecule, the LC50 in the data set with NIH3T3 came to 2.1 µM.

Regarding `COc1ccc(C(=O)/C=C/c2ccc(C)cc2)cc1S(=O)(=O)Nc1c(N)nc(SC)[nH]c1=O`, the values for the MIC (with Staphylococcus aureus; in data set [1]; in data set [3]) were more than 57 µM, 41 µM (≈ 19.9 µg/mL) and more than 175 µM, respectively. Also, the Activity in the data set with K562 was found to be 38.79%; in the data set with HCT-116, 10.78%. The LC50 in the data set on NIH3T3 was determined as 7.2 µM. Also, the selectivity ratio in [2] worked out at 0.18.

In the case of `COc1ccc(C(=O)/C=C/c2ccc3c(c2)OCO3)cc1S(N)(=O)=O`, the MIC against Staphylococcus aureus was more than 57 µM; in [1] it was more than 138 µM; in [3], more than 175 µM. Moreover, the Activity in the data set with K562 amounted to 44.59%; in the data set on HCT-116, 19.22%. The median lethal concentration (LC50) in the data set on NIH3T3 is 132 µM.

Take `COc1ccc(C(C)=O)cc1S(=O)(=O)Nc1c(N)nc(SC)[nH]c1=O`: the MIC was more than 57 µM in the data set with Staphylococcus aureus, more than 130 µM in data set [1] and more than 175 µM in data set [3]. Moreover, the Activity in the data set on M14 was 94.85%. Moreover, the 50% lethal concentration (LC50) with NIH3T3 was more than 1600 µM.

These data come from ChEMBL document CHEMBL4393705, “New chalcone-sulfonamide hybrids exhibiting anticancer and antituberculosis activity” (Eur J Med Chem, 2019).
